ChEMBL document CHEMBL5674885, “HIV-1 Vpr counteracts HLTF-mediated restriction of HIV-1 infection in T cells” (Proc Natl Acad Sci U S A, 2019)
Activity calls are given as the source filed them. The calls are words filed in the database; no cut-off is given here.

How the values were obtained:
[1] = Cytotoxicity in human CEM.SS T cells assessed as cell viability level at 1 uM; format: toxicity, cell-based; settings: time 7 day, read-out: Activity
[2] = target: T1, Aberrant vpr protein (Human immunodeficiency virus 1) (UniProt Q77YF9); assay: Modulation of HIV-1 Vpr-dependent enhancement of HIV-1 replication in human CEM.SS T cells assessed as effect on percentages of cell-associated HIV-1 DNA at 1 uM added starting 12 hrs before HIV-1 infection until 7 dpi; format: cell-based; settings: time 7.0 day
T1 sequence (whole entry): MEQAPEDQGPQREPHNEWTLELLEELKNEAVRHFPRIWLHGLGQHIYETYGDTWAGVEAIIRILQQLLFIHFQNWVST
How it was run: (§1)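 CEM.SS cells held in drug from ~12 h before infection to 7 dpi, infected (1×10⁵ cells) with a DNase-treated, qPCR-normalized 1:1 mix of NL4-3 reporters HIV-1.mRFP.vpr.wt and HIV-1.RFP.vpr.Q8*, combined moi 0.006–0.02. Density was reset on 3 and 5 dpi, and only cultures with <5% RFP⁺ cells at 7 dpi were kept. Share of each virus DNA at 7 dpi came from SYBR qPCR of RFP/mRFP amplicons against plasmid standards; three biological replicates.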

[3] = target: T1, Aberrant vpr protein (Human immunodeficiency virus 1); assay: Modulation of HIV-1 Vpr-dependent enhancement of HIV-1 replication in human CEM.SS T cells assessed as effect on percentages of cell-associated HIV-1 DNA at 2 uM added starting 12 hrs before HIV-1 infection until 7 dpi; format: cell-based; settings: time 7.0 day; how it was run: as §1
[4] = Cytotoxicity in human CEM.SS T cells assessed as cell viability level at 2 uM; format: toxicity, cell-based; settings: time 7 day, read-out: Activity
[5] = Cytotoxicity in human CEM.SS T cells assessed as cell viability level at 200 nM; format: toxicity, cell-based; settings: time 7 day, read-out: Activity
[6] = target: T1, Aberrant vpr protein (Human immunodeficiency virus 1); assay: Modulation of HIV-1 Vpr-dependent enhancement of HIV-1 replication in human CEM.SS T cells assessed as effect on percentages of cell-associated HIV-1 DNA at 200 nM added starting 12 hrs before HIV-1 infection until 7 dpi; format: cell-based; settings: time 7.0 day; how it was run: as §1
[7] = target: T1, Aberrant vpr protein (Human immunodeficiency virus 1); assay: Modulation of HIV-1 Vpr-dependent enhancement of HIV-1 replication in human CEM.SS T cells assessed as effect on percentages of cell-associated HIV-1 DNA at 10 uM added starting 12 hrs before HIV-1 infection until 7 dpi; format: cell-based; settings: time 7.0 day; how it was run: as §1
[8] = Cytotoxicity in human CEM.SS T cells assessed as cell viability level at 10 uM; format: toxicity, cell-based; settings: time 7 day, read-out: Activity
[9] = target: T1, Aberrant vpr protein (Human immunodeficiency virus 1); assay: Modulation of HIV-1 Vpr-dependent enhancement of HIV-1 replication in human CEM.SS T cells assessed as effect on percentages of cell-associated HIV-1 DNA at 3 uM added starting 12 hrs before HIV-1 infection until 7 dpi; format: cell-based; settings: time 7.0 day; how it was run: as §1
[10] = Cytotoxicity in human CEM.SS T cells assessed as cell viability level at 3 uM; format: toxicity, cell-based; settings: time 7 day, read-out: Activity
[11] = Cytotoxicity in human CEM.SS T cells assessed as cell viability level at 1 nM; format: toxicity, cell-based; settings: time 7 day, read-out: Activity
[12] = target: T1, Aberrant vpr protein (Human immunodeficiency virus 1); assay: Modulation of HIV-1 Vpr-dependent enhancement of HIV-1 replication in human CEM.SS T cells assessed as effect on percentages of cell-associated HIV-1 DNA at 1 nM added starting 12 hrs before HIV-1 infection until 7 dpi; format: cell-based; settings: time 7.0 day; how it was run: as §1
[13] = Cytotoxicity in human CEM.SS T cells assessed as cell viability level at 0.67 uM; format: toxicity, cell-based; settings: time 7 day, read-out: Activity
[14] = target: T1, Aberrant vpr protein (Human immunodeficiency virus 1); assay: Modulation of HIV-1 Vpr-dependent enhancement of HIV-1 replication in human CEM.SS T cells assessed as effect on percentages of cell-associated HIV-1 DNA at 0.67 uM added starting 12 hrs before HIV-1 infection until 7 dpi; format: cell-based; settings: time 7.0 day; how it was run: as §1

COc1cc2c(NC3CCN(C(C)C)CC3)nc(C3CCCCC3)nc2cc1OCCCN1CCCC1
viability at 168 h, 1 µM [1]: > 80%
Activity [2]: inactive

CC(C)N(CCCNC(=O)Nc1ccc(C(C)(C)C)cc1)C[C@H]1O[C@@H](n2cc(Br)c3c(N)ncnc32)[C@H](O)[C@@H]1O
Activity [3]: inactive
viability at 168 h, 2 µM [4]: > 80%

O=C(CCCCCCC(=O)Nc1ccccc1)NO [VORINOSTAT]
viability at 168 h, 0.2 µM [5]: > 80%
Activity [6]: inactive

NC(=O)C1CCCc2c1[nH]c1ccc(Cl)cc21 (centres undefined)
Activity [7]: inactive
viability at 168 h, 10 µM [8]: > 80%

CC1=NN(c2ccc(C(=O)O)cc2)C(=O)/C1=C\c1ccc(-c2cc(C)c(C)cc2[N+](=O)[O-])o1
Activity [9]: inactive
viability at 168 h, 3 µM [10]: > 80%

CC(/C=C/C(=O)NO)=C\[C@@H](C)C(=O)c1ccc(N(C)C)cc1 [TRICHOSTATIN]
viability at 168 h, 0.001 µM [11]: > 80%
Activity [12]: inactive

CCCc1cc(C)[nH]c(=O)c1CNC(=O)c1cc(-c2ccnc(N3CCN(C)CC3)c2)cc2c1cnn2C(C)C
viability at 168 h, 0.67 µM [13]: > 80%
Activity [14]: inactive
